According to PMC9245008 (ACS chemical biology, 2022):

Experiments:
[1] = Bioavailability in adult CD-1 mice; type: in vivo
[2] = target: CLK2 (Homo sapiens, UniProt P49760); assay: Dose–response of top 10 kinase hits; type: biochemical
[3] = target: T1, ULK2 (Homo sapiens, UniProt Q8IYT8); assay: MRC Dundee kinase panel screen at 10 μM; type: biochemical
T1 sequence (Q8IYT8 1-1036): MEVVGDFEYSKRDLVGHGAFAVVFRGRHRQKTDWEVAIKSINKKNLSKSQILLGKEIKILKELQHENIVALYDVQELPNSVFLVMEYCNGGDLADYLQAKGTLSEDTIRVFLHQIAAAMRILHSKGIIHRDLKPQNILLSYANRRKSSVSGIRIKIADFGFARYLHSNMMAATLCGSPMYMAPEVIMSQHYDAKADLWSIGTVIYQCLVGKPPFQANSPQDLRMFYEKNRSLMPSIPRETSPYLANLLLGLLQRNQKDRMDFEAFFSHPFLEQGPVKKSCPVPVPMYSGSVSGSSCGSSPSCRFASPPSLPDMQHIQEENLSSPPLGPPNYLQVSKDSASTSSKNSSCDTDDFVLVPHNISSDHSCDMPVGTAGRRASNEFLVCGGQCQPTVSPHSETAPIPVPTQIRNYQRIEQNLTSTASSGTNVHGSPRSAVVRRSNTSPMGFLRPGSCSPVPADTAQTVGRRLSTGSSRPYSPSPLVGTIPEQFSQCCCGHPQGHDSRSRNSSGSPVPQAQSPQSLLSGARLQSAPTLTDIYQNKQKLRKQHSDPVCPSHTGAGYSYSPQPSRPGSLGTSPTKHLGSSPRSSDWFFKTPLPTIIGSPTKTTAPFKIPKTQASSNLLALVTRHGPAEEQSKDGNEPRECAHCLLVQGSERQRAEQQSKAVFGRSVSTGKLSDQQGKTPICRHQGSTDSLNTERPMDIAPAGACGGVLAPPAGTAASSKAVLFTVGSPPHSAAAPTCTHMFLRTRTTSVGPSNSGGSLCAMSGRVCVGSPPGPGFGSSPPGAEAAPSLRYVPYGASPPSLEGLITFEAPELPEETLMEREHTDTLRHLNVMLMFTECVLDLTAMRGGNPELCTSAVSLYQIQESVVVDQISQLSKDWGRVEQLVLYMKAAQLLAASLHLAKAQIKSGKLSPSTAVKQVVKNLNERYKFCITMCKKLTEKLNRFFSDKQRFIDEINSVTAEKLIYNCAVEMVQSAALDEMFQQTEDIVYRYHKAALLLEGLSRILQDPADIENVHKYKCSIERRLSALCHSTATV

[4] = target: T2, NUAK (Homo sapiens, UniProt O60285); assay: Dose–response of top 10 kinase hits; type: biochemical; conditions: read-out: IC50 NUAK, n = 2
T2 sequence (O60285 1-661): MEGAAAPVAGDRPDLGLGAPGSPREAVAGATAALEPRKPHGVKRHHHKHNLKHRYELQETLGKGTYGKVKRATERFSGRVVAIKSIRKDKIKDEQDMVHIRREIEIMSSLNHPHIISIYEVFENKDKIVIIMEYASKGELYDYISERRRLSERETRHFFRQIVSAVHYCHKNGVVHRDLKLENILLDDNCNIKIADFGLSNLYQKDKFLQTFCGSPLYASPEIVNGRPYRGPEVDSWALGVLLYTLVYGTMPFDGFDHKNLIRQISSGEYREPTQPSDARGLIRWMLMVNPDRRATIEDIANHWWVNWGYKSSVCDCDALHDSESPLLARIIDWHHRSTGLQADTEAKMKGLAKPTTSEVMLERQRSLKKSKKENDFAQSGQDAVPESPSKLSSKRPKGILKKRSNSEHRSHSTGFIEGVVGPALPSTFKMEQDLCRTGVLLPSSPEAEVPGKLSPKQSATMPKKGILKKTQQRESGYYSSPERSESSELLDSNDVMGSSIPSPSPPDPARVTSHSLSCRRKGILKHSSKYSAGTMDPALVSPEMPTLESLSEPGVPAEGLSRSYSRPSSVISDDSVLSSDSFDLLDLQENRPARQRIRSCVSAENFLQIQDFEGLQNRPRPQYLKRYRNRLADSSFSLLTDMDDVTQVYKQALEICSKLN

[5] = target: T3, TAK1 (Homo sapiens, UniProt O43318); assay: Dose–response of top 10 kinase hits; type: biochemical; conditions: read-out: IC50 TAK1, n = 2
T3 sequence (O43318 with tags, fused parts or gaps limits assumed): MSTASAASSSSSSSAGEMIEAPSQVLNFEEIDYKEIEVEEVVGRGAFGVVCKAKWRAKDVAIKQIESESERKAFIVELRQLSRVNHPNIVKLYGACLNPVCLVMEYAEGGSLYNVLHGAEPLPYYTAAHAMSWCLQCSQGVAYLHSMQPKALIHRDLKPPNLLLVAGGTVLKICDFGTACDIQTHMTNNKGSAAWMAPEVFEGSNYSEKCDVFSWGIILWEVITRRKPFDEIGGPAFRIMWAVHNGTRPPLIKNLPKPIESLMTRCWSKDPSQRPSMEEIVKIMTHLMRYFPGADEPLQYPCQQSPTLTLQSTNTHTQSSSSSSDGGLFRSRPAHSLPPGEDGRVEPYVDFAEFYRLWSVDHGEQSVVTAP

[6] = target: CSNK1G2 (Homo sapiens, UniProt P78368); assay: Dose–response of top 10 kinase hits; type: biochemical; conditions: read-out: IC50 CSNK1G2, n = 2
Chain of CSNK1G2 (P78368 whole entry): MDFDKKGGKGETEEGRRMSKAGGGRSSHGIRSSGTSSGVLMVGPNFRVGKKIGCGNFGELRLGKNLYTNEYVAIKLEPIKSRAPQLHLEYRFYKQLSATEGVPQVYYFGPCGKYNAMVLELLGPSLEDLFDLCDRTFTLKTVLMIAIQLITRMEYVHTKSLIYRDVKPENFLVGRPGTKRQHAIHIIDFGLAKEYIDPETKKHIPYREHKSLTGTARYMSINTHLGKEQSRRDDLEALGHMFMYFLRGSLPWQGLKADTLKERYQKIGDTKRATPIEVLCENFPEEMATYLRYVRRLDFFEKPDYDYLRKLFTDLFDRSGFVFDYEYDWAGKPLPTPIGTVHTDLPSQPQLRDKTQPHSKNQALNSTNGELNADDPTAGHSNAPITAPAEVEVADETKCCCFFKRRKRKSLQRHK

[7] = target: MLK1 (Homo sapiens, UniProt P80192); assay: Dose–response of top 10 kinase hits; type: biochemical; conditions: read-out: IC50 MLK1, n = 2
Chain of MLK1 (P80192 whole entry): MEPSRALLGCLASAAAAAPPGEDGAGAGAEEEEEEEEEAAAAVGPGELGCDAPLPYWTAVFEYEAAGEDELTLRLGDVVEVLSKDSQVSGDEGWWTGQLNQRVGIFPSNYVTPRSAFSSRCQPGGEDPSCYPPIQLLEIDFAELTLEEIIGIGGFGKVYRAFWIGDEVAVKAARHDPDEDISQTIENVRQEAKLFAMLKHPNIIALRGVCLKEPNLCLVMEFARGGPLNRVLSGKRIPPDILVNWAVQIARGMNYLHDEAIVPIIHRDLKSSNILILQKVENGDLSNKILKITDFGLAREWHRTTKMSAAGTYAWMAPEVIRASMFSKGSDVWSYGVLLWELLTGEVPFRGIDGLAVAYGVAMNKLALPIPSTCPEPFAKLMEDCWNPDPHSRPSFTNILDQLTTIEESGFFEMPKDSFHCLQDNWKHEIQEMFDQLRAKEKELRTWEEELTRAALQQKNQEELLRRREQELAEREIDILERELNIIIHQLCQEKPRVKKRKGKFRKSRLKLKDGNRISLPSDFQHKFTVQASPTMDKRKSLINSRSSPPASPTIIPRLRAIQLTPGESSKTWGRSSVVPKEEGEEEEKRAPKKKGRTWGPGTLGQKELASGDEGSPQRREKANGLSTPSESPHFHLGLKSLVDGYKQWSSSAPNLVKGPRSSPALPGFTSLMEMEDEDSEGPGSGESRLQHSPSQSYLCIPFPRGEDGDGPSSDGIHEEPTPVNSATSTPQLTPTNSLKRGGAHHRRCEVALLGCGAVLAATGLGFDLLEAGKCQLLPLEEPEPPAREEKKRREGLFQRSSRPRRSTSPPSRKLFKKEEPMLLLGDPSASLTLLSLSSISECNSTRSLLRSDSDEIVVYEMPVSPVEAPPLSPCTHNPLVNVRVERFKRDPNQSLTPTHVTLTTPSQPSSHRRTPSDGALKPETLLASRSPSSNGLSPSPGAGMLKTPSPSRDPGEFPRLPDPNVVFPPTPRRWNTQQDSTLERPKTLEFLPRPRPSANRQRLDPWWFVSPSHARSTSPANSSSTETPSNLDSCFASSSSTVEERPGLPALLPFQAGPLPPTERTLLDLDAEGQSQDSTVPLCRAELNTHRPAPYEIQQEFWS

[8] = test system: IL-6 expression in THP-1 cells; assay: Cytokine dose–response curves in THP-1 cells; type: cell-based, human; conditions: read-out: IC50 IL-6 expression; LPS-stimulated THP-1, 24 h
Procedure, shortened: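 THP-1 cells differentiated with PMA (100 nM) for up to 72 h, then rested 24 h in PMA-free RPMI. Pretreated with test compound (3.2 nM–32 μM) or DMSO vehicle, then stimulated with LPS (10 ng/mL). After 24 h, TNF, IL-6 and IL-1β in supernatant measured by Luminex and expressed as percent of vehicle control; n = 3.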

[9] = target: CK1γ2 (Homo sapiens, UniProt P78368); assay: MRC Dundee kinase panel screen at 10 μM; type: biochemical
Chain of CK1γ2 (P78368 whole entry): as the sequence (P78368 whole entry) above

[10] = oral administration, normal mice

Chain of CLK2 (P49760 whole entry): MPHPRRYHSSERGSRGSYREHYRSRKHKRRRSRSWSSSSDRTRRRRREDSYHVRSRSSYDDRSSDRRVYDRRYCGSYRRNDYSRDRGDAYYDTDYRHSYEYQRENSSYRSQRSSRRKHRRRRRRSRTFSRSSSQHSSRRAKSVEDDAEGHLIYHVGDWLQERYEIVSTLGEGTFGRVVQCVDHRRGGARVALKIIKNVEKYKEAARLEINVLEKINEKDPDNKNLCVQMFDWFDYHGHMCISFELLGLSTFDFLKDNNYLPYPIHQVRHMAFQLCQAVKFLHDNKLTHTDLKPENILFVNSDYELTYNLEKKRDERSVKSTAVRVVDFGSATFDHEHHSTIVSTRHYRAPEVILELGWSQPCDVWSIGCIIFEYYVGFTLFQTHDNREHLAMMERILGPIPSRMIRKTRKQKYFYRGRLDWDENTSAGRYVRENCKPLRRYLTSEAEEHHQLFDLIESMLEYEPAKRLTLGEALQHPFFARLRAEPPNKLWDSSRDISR

## CCCn1c(NC(=O)c2cccc(C(N)=O)c2)nc2ccc(CN3CCCCC3)cc21 [HS-276]
[1]; mouse, IV, 30 mg/kg
  AUC0-last: 7960.0 ng·h/mL
  Cmax: 11,162 ng/ml
  Tmax: 0.08 h
  half-life: 1.24 h
[1]; mouse, PO, 30 mg/kg
  %F: 98.1%
  AUC0-last: 7812 ng·h/mL
  Cmax: 3682 ng/mL
  Tmax: 1 h
  half-life: 1.41 h
[1]; [10]
  bioavailability: > 95%
  plasma levels: μM plasma levels
[2]; from dose–response IC50 values
  TAK1 more potently inhibited than CLK2: 3.6 fold
[2]; read-out: IC50 CLK2, dose–response, n = 2
  IC50: 29 nM
[3]
  enzymatic activity: < 15%
[4]
  IC50: 270 nM
[5]
  IC50: 8 nM
[6]
  IC50: 809 nM
[7]
  IC50: 5580 nM
[8]
  IC50: 201 nM
[9]
  enzymatic activity: < 15%
